From ChEMBL document CHEMBL1938250, “The discovery of non-benzimidazole and brain-penetrant prolylcarboxypeptidase inhibitors” (Bioorg Med Chem Lett, 2012)
Blank lines part the entries; values can stand above or below the compound they belong to. Activity calls are given as the source filed them. No cut-off for these calls is given here.

How the values were obtained:
[1] = target: T1, Lysosomal Pro-X carboxypeptidase (Mus musculus, UniProt Q7TMR0); experiment: Inhibition of PrCP-mediated conversion of Ang3 to Ang(2-7) in mouse plasma
T1 sequence (Q7TMR0 whole entry): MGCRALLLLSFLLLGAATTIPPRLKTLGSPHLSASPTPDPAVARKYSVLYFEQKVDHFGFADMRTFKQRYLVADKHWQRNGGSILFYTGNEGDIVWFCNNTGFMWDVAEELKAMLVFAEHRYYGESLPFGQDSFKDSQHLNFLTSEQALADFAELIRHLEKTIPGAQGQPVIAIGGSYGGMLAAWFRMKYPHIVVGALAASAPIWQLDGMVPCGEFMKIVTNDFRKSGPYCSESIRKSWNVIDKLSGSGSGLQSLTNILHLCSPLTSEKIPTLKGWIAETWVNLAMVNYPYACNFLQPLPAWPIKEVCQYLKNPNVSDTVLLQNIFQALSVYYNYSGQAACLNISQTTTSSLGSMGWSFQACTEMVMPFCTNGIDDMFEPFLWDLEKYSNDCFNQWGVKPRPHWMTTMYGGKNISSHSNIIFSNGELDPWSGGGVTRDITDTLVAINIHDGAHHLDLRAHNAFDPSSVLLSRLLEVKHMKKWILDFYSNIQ
How it was run: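 Whole mouse plasma was pretreated with protease inhibitors to block non-PrCP conversion of angiotensin III. Inhibitor was then added, and the rate of conversion of AngIII to Ang(2–7) was compared with a vehicle-treated control.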

[2] = target: T1, Lysosomal Pro-X carboxypeptidase; experiment: Inhibition of recombinant mouse PrCP using Mca-Ala-Pro-Lys(Dnp)-OH as substrate measured for 30 mins by continuous fluorometric assay
[3] = Half life in mouse at 1 mg/kg, iv and 2 mg/kg, po by LC-MS/MS analysis; assay type: ADME, organism-based; settings: in vivo
How it was run: (§1)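 Mice received 1 mg/kg IV (n = 2) or 2 mg/kg PO (n = 3). The formulation was 1 mg/mL in ethanol–PEG–water (20:40:40). Blood was deproteinized with acetonitrile and drug levels were measured by LC/MS/MS. Outputs were clearance, Vd, half-life, %F and dose-normalized oral AUC.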

[4] = Oral bioavailability in mouse at 2 mg/kg by LC-MS/MS analysis; assay type: ADME, organism-based; settings: in vivo; how it was run: as §1
Mus musculus [5] = experiment: Normalized AUC in mouse at 2 mg/kg, po by LC-MS/MS analysis; assay type: ADME, organism-based; parameters: dose 2 mg/kg, route oral; settings: in vivo; how it was run: as §1
[6] = Clearance in mouse at 1 mg/kg, iv and 2 mg/kg, po by LC-MS/MS analysis; assay type: ADME, organism-based; settings: in vivo; how it was run: as §1
[7] = Volume of distribution in mouse at 1 mg/kg, iv and 2 mg/kg, po by LC-MS/MS analysis; assay type: ADME, organism-based; settings: in vivo
How it was run: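 Mouse PK with the compound formulated at 1 mg/mL in ethanol–PEG–water (20:40:40). Given IV at 1 mg/kg (n = 2) and PO at 2 mg/kg (n = 3). Blood concentrations were measured by LC/MS/MS after protein precipitation with acetonitrile. Volume of distribution is reported in L/kg.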

[8] = Drug uptake in wild type MDR1A expressing CF1 mouse plasma at 30 mg/kg, po after 2 hrs; assay type: ADME, organism-based; parameters: dose 30 mg/kg, route oral
How it was run: (§2)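 CF1 MDR1A wild-type and MDR1A(-/-) mice (n = 4 each) received a single 30 mg/kg oral dose. Plasma and brain concentrations (nM) were measured at 2 and 6 h post-dose. The brain/plasma ratio was derived for each time point.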

[9] = Drug uptake in wild type MDR1A expressing CF1 mouse plasma at 30 mg/kg, po after 6 hrs; assay type: ADME, organism-based; parameters: dose 30 mg/kg, route oral; how it was run: as §2
[10] = Drug uptake in wild type MDR1A expressing CF1 mouse brain at 30 mg/kg, po after 2 hrs; assay type: ADME, organism-based; parameters: dose 30 mg/kg, route oral; settings: read-out: Drug uptake; how it was run: as §2
[11] = Drug uptake in wild type MDR1A expressing CF1 mouse brain at 30 mg/kg, po after 6 hrs; assay type: ADME, organism-based; parameters: dose 30 mg/kg, route oral; settings: read-out: Drug uptake; how it was run: as §2
[12] = Ratio of drug level in brain to plasma in wild type MDR1A expressing CF1 mouse at 30 mg/kg, po after 2 hrs; assay type: ADME, organism-based; parameters: dose 30 mg/kg, route oral; settings: read-out: BPR; how it was run: as §2
[13] = Ratio of drug level in brain to plasma in wild type MDR1A expressing CF1 mouse at 30 mg/kg, po after 6 hrs; assay type: ADME, organism-based; parameters: dose 30 mg/kg, route oral; settings: read-out: BPR; how it was run: as §2
[14] = Drug uptake in MDR1A knock-out CF1 mouse plasma at 30 mg/kg, po after 2 hrs; assay type: ADME, organism-based; parameters: dose 30 mg/kg, route oral; how it was run: as §2
[15] = Drug uptake in MDR1A knock-out CF1 mouse plasma at 30 mg/kg, po after 6 hrs; assay type: ADME, organism-based; parameters: dose 30 mg/kg, route oral; how it was run: as §2
[16] = Drug uptake in MDR1A knock-out CF1 mouse brain at 30 mg/kg, po after 2 hrs; assay type: ADME, organism-based; parameters: dose 30 mg/kg, route oral; settings: read-out: Drug uptake; how it was run: as §2
[17] = Drug uptake in MDR1A knock-out CF1 mouse brain at 30 mg/kg, po after 6 hrs; assay type: ADME, organism-based; parameters: dose 30 mg/kg, route oral; settings: read-out: Drug uptake; how it was run: as §2
[18] = Ratio of drug level in brain to plasma in MDR1A knock-out CF1 mouse at 30 mg/kg, po after 2 hrs; assay type: ADME, organism-based; parameters: dose 30 mg/kg, route oral; settings: read-out: BPR; how it was run: as §2
[19] = Ratio of drug level in brain to plasma in MDR1A knock-out CF1 mouse at 30 mg/kg, po after 6 hrs; assay type: ADME, organism-based; parameters: dose 30 mg/kg, route oral; settings: read-out: BPR; how it was run: as §2
Mus musculus [20] = experiment: Terminal plasma PrCP inhibition in eDIO mouse model at 10 mg/kg, sc administered for 7 days; assay type: functional; settings: 168 h, route subcutaneous
Mus musculus [21] = experiment: Induction of weight loss in wild type PrCP expressing mouse at 30 mg/kg, sc administered for 7 days; assay type: functional, organism-based; parameters: dose 30 mg/kg
How it was run: (§3)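 Wild-type and PrCP knockout mice (n = 8 per group) received continuous subcutaneous infusion by pump for 7 days at 10 or 30 mg/kg. The vehicle was DMSO–1,2-propanediol (1:1 v/v). Body weight and food intake were recorded daily and compared with a vehicle group. Injection-site adverse events were noted, and terminal plasma drug concentration was measured.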

Mus musculus [22] = experiment: Induction of weight loss in PrCP knock-out mouse at 30 mg/kg, sc administered for 7 days; assay type: functional, organism-based; parameters: dose 30 mg/kg; how it was run: as §3
Mus musculus [23] = experiment: Induction of weight loss in wild type PrCP expressing mouse at 10 mg/kg, sc administered for 7 days; assay type: functional, organism-based; parameters: dose 10 mg/kg; how it was run: as §3
Mus musculus [24] = experiment: Induction of weight loss in PrCP knock-out mouse at 10 mg/kg, sc administered for 7 days; assay type: functional, organism-based; parameters: dose 10 mg/kg; how it was run: as §3
Mus musculus [25] = experiment: Inhibition of wild type PrCP in mouse plasma at 30 mg/kg, sc administered for 7 days by fluorescence analysis; assay type: functional; settings: 168 h, route subcutaneous
Mus musculus [26] = experiment: Inhibition of wild type PrCP in mouse plasma at 10 mg/kg, sc administered for 7 days by fluorescence analysis; assay type: functional; settings: 168 h, route subcutaneous
Mus musculus [27] = species: Mus musculus; settings: 10 mg/kg

Structure (SMILES): C[C@H](NC(=O)[C@@H](NC(=O)C(C)(C)N)[C@@H](C)c1ccc(-c2ccccc2)cc1)c1ccc(Cl)cc1
- IC50 [2]: 2.3 nM
- IC50 [1]: 198 nM

Structure (SMILES): O=C(CCN1CCC(c2nc(-c3ccccn3)no2)CC1)NC(c1ccc(Cl)cc1)c1ccc(Cl)cc1
- half-life [3]: 0.7 h
- bioavailability [4]: 1.3%
- AUC/dose (Mus musculus [5]): < 0.01 µM·kg·h/mg
- IC50 [2]: 10 nM
- IC50 [1]: 305 nM
- clearance [6]: 105 mL/min/kg
- Vd [7]: 5.6 L/kg

Structure (SMILES): C[C@@H](c1ccc(-c2ccccc2)cc1)[C@H](NC(=O)C(C)(C)N)C(=O)NC(c1ccncc1)c1ccc(Cl)cc1 (mixture of isomers)
- half-life [3]: 3.6 h
- IC50 [2]: 0.4 nM
- IC50 [1]: 6 nM
- clearance [6]: 85 mL/min/kg
- Vd [7]: 21 L/kg

Structure (SMILES): C[C@H](NC(=O)[C@@H](N)[C@@H](C)c1ccc(-c2ccccc2)cc1)c1ccc(Cl)cc1
- IC50 [2]: 11 nM
- IC50 [1]: 570 nM

Structure (SMILES): C[C@@H](c1ccc(-c2ccccc2)cc1)[C@H](NC(=O)C(C)(C)N)C(=O)N1CCC[C@H]1c1nc2cc(Cl)c(Cl)cc2[nH]1
- IC50 [1]: 26 nM
- concentration at 2 h [8]: 306 nM
- concentration at 6 h [9]: 91 nM
- concentration at 2 h [10]: 4 nM
- concentration at 6 h [11]: 3 nM
- Kp at 2 h [12]: 0.01
- Kp at 6 h [13]: 0.04
- concentration at 2 h [14]: 186 nM
- concentration at 6 h [15]: 51 nM
- concentration at 2 h [16]: 166 nM
- concentration at 6 h [17]: 185 nM
- Kp at 2 h [18]: 0.9
- Kp at 6 h [19]: 3.6

Structure (SMILES): C[C@H](NC(=O)CCN1CCC(c2nc(-c3ccccn3)no2)CC1)c1ccc(F)cc1
- IC50 [1]: 348 nM

Structure (SMILES): O=C(CCN1CCC(c2ccccc2)CC1)N1CCC[C@H]1c1nc2cc(Cl)c(Cl)cc2[nH]1
- IC50 [1]: > 10000 nM

Structure (SMILES): C[C@@H](c1ccc(-c2ccccc2)cc1)[C@H](N)C(=O)NC(c1ccncc1)c1ccc(Cl)cc1 (mixture of isomers)
- IC50 [2]: 1.4 nM
- IC50 [1]: 108 nM

Structure (SMILES): O=C(CCN1CCC(c2nc(-c3ccccn3)no2)CC1)N1CCC[C@H]1c1nc2cc(Cl)c(Cl)cc2[nH]1
- IC50 [2]: 4 nM

Structure (SMILES): CC(NC(=O)CCN1CCC(c2ccccc2)CC1)c1ccccc1-c1ccccc1 (centres undefined)
- IC50 [2]: 5.7 nM

Structure (SMILES): O=C(CCN1CCC(c2nc(-c3ccccn3)no2)CC1)NC(c1ccncc1)c1ccc(F)cc1 (racemic)
- IC50 [1]: 15 nM

Structure (SMILES): C[C@@H](c1ccc(-c2ccccc2)cc1)[C@H](NC(=O)C(C)(C)N)C(=O)NC(c1ccc(Cl)cc1)C(F)F (mixture of isomers)
- IC50 [2]: 6.6 nM
- IC50 [1]: 458 nM

Structure (SMILES): C[C@@H](c1ccc(-c2ccccc2)cc1)[C@H](NC(=O)C(C)(C)N)C(=O)NC(c1ccc(Cl)cc1)C(F)(F)F (mixture of isomers)
- half-life [3]: 4.4 h
- bioavailability [4]: 40%
- AUC/dose (Mus musculus [5]): 0.19 µM·kg·h/mg
- clearance [6]: 78 mL/min/kg
- Vd [7]: 24 L/kg

Second part, led by results:

- IC50 [1]: 156 nM
Structure (SMILES): O=C(CCN1CCC(c2nc(-c3ccccn3)no2)CC1)NC(c1ccc(Cl)cc1)C(F)F (racemic)

- IC50 [2]: 5.2 nM
- IC50 [1]: 12.6 nM
Structure (SMILES): CC(C)[C@H](NC(=O)CCN1CCC(c2ccccc2)CC1)c1ccc(Cl)cc1
- inhibition in vivo at 10 mg/kg (Mus musculus [20]): 65%
- Activity (Mus musculus [21]): Active
- Activity (Mus musculus [22]): Active
- Activity (Mus musculus [23]): inactive
- Activity (Mus musculus [24]): inactive
- inhibition in vivo at 30 mg/kg (Mus musculus [25]): 85%
- inhibition in vivo at 10 mg/kg (Mus musculus [26]): 87%
- inhibition (Mus musculus [27]): inactive

- IC50 [2]: 20 nM
Structure (SMILES): C[C@H](NC(=O)CCN1CCC(c2ccccc2)CC1)c1ccc(Br)cc1

- IC50 [2]: 14 nM
Structure (SMILES): O=C(CCN1CCC(c2ccccc2)CC1)NC(c1ccc(Cl)cc1)C(F)(F)F (centres undefined)

- IC50 [2]: 25 nM
Structure (SMILES): Cn1cc(C(NC(=O)CCN2CCC(c3ccccc3)CC2)c2ccc(Cl)cc2)cn1 (racemic)

- half-life [3]: 2.3 h
- bioavailability [4]: < 1%
- AUC/dose (Mus musculus [5]): < 0.01 µM·kg·h/mg
- IC50 [2]: 54 nM
- IC50 [1]: 240 nM
- clearance [6]: 185 mL/min/kg
- Vd [7]: 27 L/kg
Structure (SMILES): C[C@H](NC(=O)CCN1CCC(c2ccccc2)CC1)c1ccc(Cl)cc1

- IC50 [2]: 2.1 nM
Structure (SMILES): O=C(CCN1CCC(c2ccccc2)CC1)NC(c1ccncc1)c1ccc(Cl)cc1 (racemic)

- IC50 [2]: 4 nM
- IC50 [1]: 58 nM
Structure (SMILES): O=C(CCN1CCC(c2ccccc2)CC1)NC(c1ccc(Cl)cc1)c1ccc(Cl)cc1

- IC50 [2]: 17 nM
- IC50 [1]: 17 nM
Structure (SMILES): O=C(CCN1CCC(c2ccccc2)CC1)NC(c1ccc(Cl)cc1)C(F)F (centres undefined)
